Laboratory results published in ChEMBL document CHEMBL4689842, “EUbOPEN Chemogenomics Library wave 1” (2021).

Tested on: U2OS
Experiment: Multiplex assay against U2OS
Format: toxicity, cell-based
Conditions: human
Outline: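 Four dyes were applied at seeding to live cells: Hoechst33342, BioTracker Green Microtubule Cytoskeleton Dye, MitoTracker Red and Annexin V Alexa Fluor 680. Imaging after compound addition used a CQ1 microscope at 37°C and 5% CO2. CellPathfinder machine-learning gating then sorted cells into Hoechst high-intensity objects or normal cells, normal cells into healthy, pyknosed or fragmented nuclei, and pyknosed cells into mitotic or apoptotic, with tubulin, mitochondrial-mass and membrane-permeability phenotypes given as per cents of healthy-nucleus cells.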

[1] = 12 h, 1 µM, compound concentration 1 uM, replicate 1
[2] = 12 h, 1 µM, compound concentration 1 uM, replicate 2
[3] = 12 h, 10 µM, compound concentration 10 uM, replicate 1
[4] = 12 h, 10 µM, compound concentration 10 uM, replicate 2
[5] = 24 h, 1 µM, compound concentration 1 uM, replicate 1
[6] = 24 h, 1 µM, compound concentration 1 uM, replicate 2
[7] = 24 h, 10 µM, compound concentration 10 uM, replicate 1
[8] = 24 h, 10 µM, compound concentration 10 uM, replicate 2
[9] = 48 h, 1 µM, compound concentration 1 uM, replicate 1
[10] = 48 h, 1 µM, compound concentration 1 uM, replicate 2
[11] = 48 h, 10 µM, compound concentration 10 uM, replicate 1
[12] = 48 h, 10 µM, compound concentration 10 uM, replicate 2

Cc1nc(-c2cn3c(n2)-c2ccc(-c4cnn(C(C)(C)C(N)=O)c4)cc2OCC3)n(C(C)C)n1 [TASELISIB]
Population Apoptotic (%) [1]: 54% | Population Fragmented Nuclei (%) [1]: 3% | Population Healthy Nuclei (%) [1]: 84% | Population Hoechst High Intensity Objects (%) [1]: 2% | Population Membrane Permeable-Phenotype (%) [1]: 16% | Population Mitochondria Different-Phenotype (%) [1]: 10% | Population Mitotic Cells (%) [1]: 45% | Population Normal (%) [1]: 97% | Population Pyknosed Nuclei (%) [1]: 11% | Population Tubulin-Different-Phenotype (%) [1]: 9% | Total Cell Count [1]: 181 | Population Apoptotic (%) [2]: 16% | Population Fragmented Nuclei (%) [2]: 12% | Population Healthy Nuclei (%) [2]: 77% | Population Hoechst High Intensity Objects (%) [2]: 12% | Population Membrane Permeable-Phenotype (%) [2]: 27% | Population Mitochondria Different-Phenotype (%) [2]: 20% | Population Mitotic Cells (%) [2]: 83% | Population Normal (%) [2]: 87% | Population Pyknosed Nuclei (%) [2]: 9% | Population Tubulin-Different-Phenotype (%) [2]: 25% | Total Cell Count [2]: 89 | Population Apoptotic (%) [3]: 44% | Population Fragmented Nuclei (%) [3]: 5% | Population Healthy Nuclei (%) [3]: 89% | Population Hoechst High Intensity Objects (%) [3]: 2% | Population Membrane Permeable-Phenotype (%) [3]: 12% | Population Mitochondria Different-Phenotype (%) [3]: 19% | Population Mitotic Cells (%) [3]: 55% | Population Normal (%) [3]: 97% | Population Pyknosed Nuclei (%) [3]: 5% | Population Tubulin-Different-Phenotype (%) [3]: 24% | Total Cell Count [3]: 166 | Population Apoptotic (%) [4]: 55% | Population Fragmented Nuclei (%) [4]: 9% | Population Healthy Nuclei (%) [4]: 78% | Population Hoechst High Intensity Objects (%) [4]: 16% | Population Membrane Permeable-Phenotype (%) [4]: 18% | Population Mitochondria Different-Phenotype (%) [4]: 12% | Population Mitotic Cells (%) [4]: 44% | Population Normal (%) [4]: 83% | Population Pyknosed Nuclei (%) [4]: 12% | Population Tubulin-Different-Phenotype (%) [4]: 12% | Total Cell Count [4]: 65 | Population Apoptotic (%) [5]: 40% | Population Fragmented Nuclei (%) [5]: 6% | Population Healthy Nuclei (%) [5]: 80% | Population Hoechst High Intensity Objects (%) [5]: 4% | Population Membrane Permeable-Phenotype (%) [5]: 15% | Population Mitotic Cells (%) [5]: 59% | Population Normal (%) [5]: 95% | Population Pyknosed Nuclei (%) [5]: 13% | Population Tubulin-Different-Phenotype (%) [5]: 12% | Total Cell Count [5]: 240 | Population Apoptotic (%) [6]: 27% | Population Fragmented Nuclei (%) [6]: 20% | Population Healthy Nuclei (%) [6]: 64% | Population Hoechst High Intensity Objects (%) [6]: 6% | Population Membrane Permeable-Phenotype (%) [6]: 21% | Population Mitochondria Different-Phenotype (%) [6]: 6% | Population Mitotic Cells (%) [6]: 72% | Population Normal (%) [6]: 93% | Population Pyknosed Nuclei (%) [6]: 15% | Population Tubulin-Different-Phenotype (%) [6]: 29% | Total Cell Count [6]: 91 | Population Apoptotic (%) [7]: 27% | Population Healthy Nuclei (%) [7]: 91% | Population Hoechst High Intensity Objects (%) [7]: 1% | Population Mitochondria Different-Phenotype (%) [7]: 11% | Population Mitotic Cells (%) [7]: 72% | Population Normal (%) [7]: 98% | Population Pyknosed Nuclei (%) [7]: 4% | Population Tubulin-Different-Phenotype (%) [7]: 26% | Total Cell Count [7]: 168 | Population Apoptotic (%) [8]: 60% | Population Fragmented Nuclei (%) [8]: 4% | Population Healthy Nuclei (%) [8]: 83% | Population Hoechst High Intensity Objects (%) [8]: 4% | Population Membrane Permeable-Phenotype (%) [8]: 13% | Population Mitochondria Different-Phenotype (%) [8]: 15% | Population Mitotic Cells (%) [8]: 40% | Population Normal (%) [8]: 95% | Population Pyknosed Nuclei (%) [8]: 11% | Population Tubulin-Different-Phenotype (%) [8]: 20% | Total Cell Count [8]: 67

COc1cccc([C@@H](C)NCCCc2ccccc2Cl)c1.Cl [TECALCET HYDROCHLORIDE]
Population Apoptotic (%) [1]: 50% | Population Fragmented Nuclei (%) [1]: 22% | Population Healthy Nuclei (%) [1]: 72% | Population Hoechst High Intensity Objects (%) [1]: 32% | Population Membrane Permeable-Phenotype (%) [1]: 3% | Population Mitochondria Different-Phenotype (%) [1]: 34% | Population Mitotic Cells (%) [1]: 50% | Population Normal (%) [1]: 67% | Population Pyknosed Nuclei (%) [1]: 5% | Population Tubulin-Different-Phenotype (%) [1]: 30% | Total Cell Count [1]: 188 | Population Apoptotic (%) [2]: 16% | Population Fragmented Nuclei (%) [2]: 10% | Population Healthy Nuclei (%) [2]: 81% | Population Hoechst High Intensity Objects (%) [2]: 10% | Population Membrane Permeable-Phenotype (%) [2]: 6% | Population Mitochondria Different-Phenotype (%) [2]: 20% | Population Mitotic Cells (%) [2]: 83% | Population Normal (%) [2]: 89% | Population Pyknosed Nuclei (%) [2]: 8% | Population Tubulin-Different-Phenotype (%) [2]: 18% | Total Cell Count [2]: 70 | Population Apoptotic (%) [3]: 62% | Population Fragmented Nuclei (%) [3]: 11% | Population Healthy Nuclei (%) [3]: 64% | Population Hoechst High Intensity Objects (%) [3]: 8% | Population Membrane Permeable-Phenotype (%) [3]: 6% | Population Mitochondria Different-Phenotype (%) [3]: 86% | Population Mitotic Cells (%) [3]: 37% | Population Normal (%) [3]: 91% | Population Pyknosed Nuclei (%) [3]: 23% | Population Tubulin-Different-Phenotype (%) [3]: 90% | Total Cell Count [3]: 53 | Population Apoptotic (%) [4]: 41% | Population Fragmented Nuclei (%) [4]: 7% | Population Healthy Nuclei (%) [4]: 75% | Population Hoechst High Intensity Objects (%) [4]: 5% | Population Membrane Permeable-Phenotype (%) [4]: 18% | Population Mitochondria Different-Phenotype (%) [4]: 90% | Population Mitotic Cells (%) [4]: 58% | Population Normal (%) [4]: 94% | Population Pyknosed Nuclei (%) [4]: 17% | Population Tubulin-Different-Phenotype (%) [4]: 96% | Total Cell Count [4]: 83 | Population Apoptotic (%) [5]: 44% | Population Fragmented Nuclei (%) [5]: 22% | Population Healthy Nuclei (%) [5]: 57% | Population Hoechst High Intensity Objects (%) [5]: 26% | Population Membrane Permeable-Phenotype (%) [5]: 3% | Population Mitochondria Different-Phenotype (%) [5]: 30% | Population Mitotic Cells (%) [5]: 55% | Population Normal (%) [5]: 73% | Population Pyknosed Nuclei (%) [5]: 20% | Population Tubulin-Different-Phenotype (%) [5]: 19% | Total Cell Count [5]: 239 | Population Apoptotic (%) [6]: 77% | Population Fragmented Nuclei (%) [6]: 8% | Population Healthy Nuclei (%) [6]: 80% | Population Hoechst High Intensity Objects (%) [6]: 8% | Population Membrane Permeable-Phenotype (%) [6]: 6% | Population Mitochondria Different-Phenotype (%) [6]: 6% | Population Mitotic Cells (%) [6]: 22% | Population Normal (%) [6]: 91% | Population Pyknosed Nuclei (%) [6]: 10% | Population Tubulin-Different-Phenotype (%) [6]: 12% | Total Cell Count [6]: 95 | Population Apoptotic (%) [7]: 50% | Population Fragmented Nuclei (%) [7]: 12% | Population Healthy Nuclei (%) [7]: 63% | Population Hoechst High Intensity Objects (%) [7]: 12% | Population Membrane Permeable-Phenotype (%) [7]: 10% | Population Mitochondria Different-Phenotype (%) [7]: 81% | Population Mitotic Cells (%) [7]: 50% | Population Normal (%) [7]: 87% | Population Pyknosed Nuclei (%) [7]: 23% | Population Tubulin-Different-Phenotype (%) [7]: 79% | Total Cell Count [7]: 61 | Population Apoptotic (%) [8]: 35% | Population Fragmented Nuclei (%) [8]: 8% | Population Healthy Nuclei (%) [8]: 70% | Population Hoechst High Intensity Objects (%) [8]: 8% | Population Membrane Permeable-Phenotype (%) [8]: 24% | Population Mitochondria Different-Phenotype (%) [8]: 91% | Population Mitotic Cells (%) [8]: 64% | Population Normal (%) [8]: 91% | Population Pyknosed Nuclei (%) [8]: 20% | Population Tubulin-Different-Phenotype (%) [8]: 92% | Total Cell Count [8]: 97 | Population Apoptotic (%) [9]: 83% | Population Fragmented Nuclei (%) [9]: 29% | Population Healthy Nuclei (%) [9]: 60% | Population Hoechst High Intensity Objects (%) [9]: 20% | Population Membrane Permeable-Phenotype (%) [9]: 8% | Population Mitochondria Different-Phenotype (%) [9]: 34% | Population Mitotic Cells (%) [9]: 16% | Population Normal (%) [9]: 79% | Population Pyknosed Nuclei (%) [9]: 10% | Population Tubulin-Different-Phenotype (%) [9]: 14% | Total Cell Count [9]: 378 | Population Apoptotic (%) [10]: 63% | Population Fragmented Nuclei (%) [10]: 6% | Population Healthy Nuclei (%) [10]: 84% | Population Hoechst High Intensity Objects (%) [10]: 7% | Population Membrane Permeable-Phenotype (%) [10]: 12% | Population Mitochondria Different-Phenotype (%) [10]: 15% | Population Mitotic Cells (%) [10]: 36% | Population Normal (%) [10]: 92% | Population Pyknosed Nuclei (%) [10]: 9% | Population Tubulin-Different-Phenotype (%) [10]: 18% | Total Cell Count [10]: 153 | Population Apoptotic (%) [11]: 77% | Population Fragmented Nuclei (%) [11]: 18% | Population Healthy Nuclei (%) [11]: 54% | Population Hoechst High Intensity Objects (%) [11]: 11% | Population Membrane Permeable-Phenotype (%) [11]: 7% | Population Mitochondria Different-Phenotype (%) [11]: 55% | Population Mitotic Cells (%) [11]: 22% | Population Normal (%) [11]: 88% | Population Pyknosed Nuclei (%) [11]: 27% | Population Tubulin-Different-Phenotype (%) [11]: 62% | Total Cell Count [11]: 73 | Population Apoptotic (%) [12]: 54% | Population Fragmented Nuclei (%) [12]: 10% | Population Healthy Nuclei (%) [12]: 60% | Population Hoechst High Intensity Objects (%) [12]: 4% | Population Membrane Permeable-Phenotype (%) [12]: 36% | Population Mitochondria Different-Phenotype (%) [12]: 82% | Population Mitotic Cells (%) [12]: 45% | Population Normal (%) [12]: 95% | Population Pyknosed Nuclei (%) [12]: 29% | Population Tubulin-Different-Phenotype (%) [12]: 73% | Total Cell Count [12]: 130
